HTRA1 inh: blocks human HTRA1 serine peptidase; Q92743; recombinant HTRA1, FP-rhodamine activity-based probe, fluorescence polarization; inhibition, % at 5.96 µM; 340,000 compounds, 0.5% hits; in the data active = inhibition above about 36%;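 also: 0% = enzyme with DMSO and 100% = wells lacking enzyme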
TCR-CD3 inh: human TCR-CD3 binding inhibition. TAMRA-labeled TCR probe fluorescence, biochemical. inhibition, % at 9.4 µM. 360,000 compounds, 0.37% hits. AID 651800;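 also: recombinant mutant TCR 2C K166C tagged with TAMRA read by polarization; 0% = receptor in buffer alone and 100% = receptor with positive control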
mABHD4 FP: inhibits mouse alpha/beta hydrolase domain 4 | 370,000 compounds, 0.54% hits | inhibition, % at 8.92 µM | Q8VD66 | purified mABHD4, FP-Rh probe fluorescence polarization;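 active = inhibition exceeding the mean over every tested compound plus 3 SD, cut at about 30% in these data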;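 also: 0% = plate median of compound wells and 100% = S159A mutant with DMSO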
Target sequence (Q8VD66 whole entry, looked up, the tested form may be a part): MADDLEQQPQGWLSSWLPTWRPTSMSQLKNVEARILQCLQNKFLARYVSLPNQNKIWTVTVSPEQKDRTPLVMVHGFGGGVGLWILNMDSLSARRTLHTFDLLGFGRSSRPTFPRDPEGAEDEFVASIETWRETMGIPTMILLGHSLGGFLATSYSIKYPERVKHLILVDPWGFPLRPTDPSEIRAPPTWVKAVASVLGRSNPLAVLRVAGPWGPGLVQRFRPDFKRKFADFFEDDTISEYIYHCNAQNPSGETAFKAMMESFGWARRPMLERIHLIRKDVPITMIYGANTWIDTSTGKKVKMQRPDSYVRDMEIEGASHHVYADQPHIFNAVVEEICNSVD
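Assay system: Wild-type mouse ABHD4 protein | Medium: HEPES pH 7.0 buffer, 150 mM NaCl, 0.01% Pluronic F-127 | Incubation: Enzyme–compound pre-incubation 45 min, then probe 60 min, both 25 °C | Technique: Fluorescence polarization with parallel and perpendicular emission, 525/598 nm | Evaluation: % inhibition of FP-Rh probe binding versus controls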
rCAG binder: molecules binding r(CAG) RNA repeats. r(CAG) RNA repeat, TO-PRO-1 dye displacement fluorescence. inhibition, % at 3 µM. 370,000 compounds, 1.3% hits. AID 651821;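 active = inhibition above the plate cutoff, the mean of all test compounds on that plate plus 3 SD, cut at about 35% in these data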;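 also: 0% = DMSO alone and 100% = 100 µM mitoxantrone as full dye displacement; higher means more dye released from RNA so lower well fluorescence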
SIAE inh: blocks human sialic acid acetylesterase | Q9HAT2 | SIAE FP-Rh probe binding, fluorescence polarization | inhibition, % at 9.66 µM | 370,000 compounds, 0.69% hits;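 active = inhibition above a cutoff: mean of compounds within the control limits plus 3 SD of those, cut at about 17% in these data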;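 also: 0% = plate median of compound wells and 100% = probe without SIAE protein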
PRMT1 inh: PRMT1 (human) inhibition, primary screen | Q99873 | recombinant PRMT1, activity-based probe fluorescence polarization | inhibition, % at 2.79 µM | 370,000 compounds, 1.3% hits | AID 652257;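 active = inhibition above about 21% made by adding two undisclosed values, limit read from the data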
Target sequence (Q99873 whole entry, looked up): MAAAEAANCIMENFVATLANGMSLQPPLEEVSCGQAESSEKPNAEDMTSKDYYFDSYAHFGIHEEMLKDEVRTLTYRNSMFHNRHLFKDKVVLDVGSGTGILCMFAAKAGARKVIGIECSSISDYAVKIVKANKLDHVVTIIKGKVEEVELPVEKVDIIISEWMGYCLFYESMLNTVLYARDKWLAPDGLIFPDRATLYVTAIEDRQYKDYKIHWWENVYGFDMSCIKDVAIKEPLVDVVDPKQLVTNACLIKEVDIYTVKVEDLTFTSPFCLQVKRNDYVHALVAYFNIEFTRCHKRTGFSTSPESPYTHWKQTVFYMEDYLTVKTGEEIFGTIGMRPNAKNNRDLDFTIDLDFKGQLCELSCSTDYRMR
HTRA1 conf: HTRA1 (human) inhibition, confirmation. shares compounds with HTRA1 inh. recombinant HTRA1, FP-rhodamine activity-based probe, fluorescence polarization. inhibition, % at 5.96 µM. 1,600 compounds, 66% hits. AID 540248;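 active = mean inhibition over three repeats above a set limit taken from the earlier primary screen, cut at about 37% in these data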;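 also: 0% = HTRA1 with DMSO and 100% = wells lacking HTRA1; inhibitors block probe binding so polarization drops and inhibition rises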
BSA TAMRA ctr: interferes with TAMRA-BSA probe, flagging TCR-CD3 hits; shares compounds with TCR-CD3 inh; TAMRA-labeled BSA probe fluorescence counterscreen; inhibition, % at 9.4 µM; 1,200 compounds, 10% hits; AID 652035; in the data active = inhibition above about 23%;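 also: 0% = buffer low control and 100% = reference high control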
TCR-CD3 conf: TCR-CD3 interaction inhibition, confirmation; AID 652036; inhibition, % at 9.4 µM; shares compounds with TCR-CD3 inh; 1,200 compounds, 48% hits; TAMRA-labeled TCR probe fluorescence binding assay
rCAG bind conf: r(CAG) RNA repeat binding, confirmation; TO-PRO-1 dye displacement fluorescence; shares compounds with rCAG binder; 4,300 compounds, 70% hits; inhibition, % at 3 µM;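 active = inhibition above a per-plate cutoff, the mean inhibition of sample wells plus 3 SD, cut at about 35% in these data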;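 also: loss of TO-PRO-1 fluorescence as compound displaces dye from 1x1 AA loop RNA; 0% = DMSO only wells and 100% = 100 µM mitoxantrone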
DNA CAG counter: disrupts DNA CAG TO-PRO-1 complex, flagging rCAG hits. d(CAG) DNA oligo TO-PRO-1 dye displacement, fluorescence. inhibition, % at 3 µM. AID 652068. shares compounds with rCAG binder. 4,300 compounds, 94% hits;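 active = inhibition above its plate's cutoff, the mean test-well inhibition plus 3 SD, cut at about 4.8% in these data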;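 also: 0% = DNA dye mix with DMSO and 100% = 100 µM mitoxantrone; hits displace the dye from DNA and so lower well fluorescence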
PRMT1 confirm: confirmation of human PRMT1 inhibitors; AID 687036; 3,300 compounds, 42% hits; inhibition, % at 2.79 µM; shares compounds with PRMT1 inh; recombinant His-PRMT1, activity-based probe fluorescence polarization;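 active = mean inhibition across replicates above the hit cutoff derived for the earlier primary screen, cut at about 22% in these data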
mABHD4 conf: ABHD4 (mouse) inhibition, FP confirmation | purified mABHD4, FP-Rh probe fluorescence polarization | inhibition, % at 8.92 µM | AID 720658 | shares compounds with mABHD4 FP | 1,800 compounds, 55% hits;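 active = mean inhibition across replicates above the hit cutoff set in the primary screen, cut at about 30% in these data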;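 also: 0% = wild-type ABHD4 with DMSO and 100% = catalytically dead S159A mutant with DMSO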
SIAE confirm: human SIAE inhibition, confirmation; shares compounds with SIAE inh; SIAE FP-Rh activity-based probe, fluorescence polarization; inhibition, % at 9.66 µM; 2,300 compounds, 13% hits;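 active = mean inhibition of the replicates above the hit cutoff set in the primary screen, cut at about 17% in these data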;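 also: 0% = SIAE with DMSO and probe and 100% = probe without SIAE; inhibitors lower polarization as more probe stays unbound to SIAE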
The depositor's hits bear a star; · = no result given; + = active, no number. This is a sample that favours compounds with a hit; in the whole collection about 3.5% have one here. Rule as the data show it, unless noted: active = inhibition above about 19%; inactive = the rest.

SMILES	HTRA1 inh	TCR-CD3 inh	mABHD4 FP	rCAG binder	SIAE inh	PRMT1 inh	HTRA1 conf	BSA TAMRA ctr	TCR-CD3 conf	mABHD4 conf	SIAE confirm	others
CCn1c(CSc2nnc(-c3ccncc3)n2C)nc2cc(C(=O)O)ccc21	66*	89*	23	2	28*	1	56*	155*	109*	·	39*
COc1ccccc1CNC(=O)NC1CCN(CC(=O)Nc2ccc3c(c2)OCCO3)CC1	·	·	3	1	0	-3	·	·	·	·	·
Oc1c(Cl)cc(Cl)cc1/C=N/NC(=S)NC1CC2C=CC1C2 (stereo not drawn)	52*	23*	39*	66*	20*	0	54*	-18	28*	41*	21*	rCAG bind conf=81*;DNA CAG counter=47*
C/C(=C\C(=O)c1cccnc1)Nc1ccc(O)cc1	64*	89*	72*	0	26*	20	3	5	1	-5	3
Cc1ccccc1CS(=O)(=O)Cc1ccc(C(=O)Nc2c(C)cccc2C)o1	·	·	5	2	-3	6	·	·	·	·	·
Nc1ccc(Nc2nc3ccccc3[nH]2)cc1	58*	-17	31*	12	57*	6	66*	·	·	59*	58*
Cc1nc2ccc(S(=O)(=O)NCC(=O)N(C)Cc3ccccc3Cl)cc2s1	·	·	-2	0	4	1	·	·	·	·	·
CCc1ccc2[nH]c3nc(N/N=C/c4ccc(O)cc4O)nnc3c2c1	61*	11	16	57*	30*	-1	63*	·	·	·	29*	rCAG bind conf=35*;DNA CAG counter=22*
CCOc1cccc(CNc2ccc(O)cc2)c1OCc1ccccc1Cl	52*	24*	55*	11	30*	10	15	-8	-1	31*	10
CC(=O)Nc1ccc2nc(-c3ccccn3)[nH]c2c1	1	-4	4	1	-4	0	·	·	·	·	·
O=c1c2ccccc2nc(N/N=C/c2c(O)ccc3ccccc23)n1O	62*	9	34*	35*	18*	0	68*	·	·	34*	11	rCAG bind conf=71*;DNA CAG counter=30*
CN1CCCN(S(=O)(=O)c2ccc3c(c2)CCC(=O)N3)CC1	·	·	6	2	3	4	·	·	·	·	·
O=C(NC(Cc1c[nH]c2ccccc12)C(=O)O)c1ccccc1 (stereo not drawn)	2	0	1	1	7	0	·	·	·	·	·
CCCCCCCCN1CN2Cc3cc(OC)ccc3C2CS1(=O)=O (stereo not drawn)	·	·	-8	1	-6	-1	·	·	·	·	·
CC(C)=CCC/C(C)=C/CN1CC(=O)N2[C@H](C[C@@]3(n4ccc5ccccc54)c4ccccc4N(S(=O)(=O)c4ccccc4)[C@@H]23)C1=O	·	·	4	14	-8	-8	·	·	·	·	·
O=[N+]([O-])c1cc(C(F)(F)F)ccc1N1CCCC(O)C1 (stereo not drawn)	5	7	2	-3	2	-1	·	·	·	·	·
Cc1cc(C)c(S(=O)(=O)NCCn2c(C)cc3ccccc32)c(C)c1	66*	71*	60*	14	24*	1	0	1	1	-22	-5
Cc1ccc(NC(=O)CS(=O)CC(=O)Nc2ccccc2-c2ccc(C)o2)cc1 (stereo not drawn)	57*	86*	45*	-4	33*	51*	-9	6	4	-2	9
O=[N+]([O-])c1ccccc1N/N=C/c1c[nH]c2ccccc12	78*	4	49*	37*	18*	1	76*	·	·	89*	21*	rCAG bind conf=25;DNA CAG counter=16*
Oc1ccc(O)c(C=NNC(=S)NC2CC3CC2C2C=CCC32)c1 (stereo not drawn)	47*	1	30*	26	34*	2	73*	·	·	35*	39*
Cn1c(O)c(/C=N/NC(=O)c2cc3ccccc3cc2O)c2ccccc21	54*	50*	40*	95*	23*	3	55*	-13	53*	44*	10	rCAG bind conf=90*;DNA CAG counter=75*
CCCCn1c(=O)[nH]c(=O)c2c1nc(-c1ccc(OCCC)c(OCC)c1)n2CCOC	-6	3	-2	-6	8	-8	·	·	·	·	·
CCNc1ccc(Br)cc(C(=O)/C=C/c2ccc(Cl)cc2Cl)c1=O	64*	-2	35*	45*	17*	27*	59*	·	·	31*	8	rCAG bind conf=48*;DNA CAG counter=21*
CSc1ccc(C=Nn2c(-c3cc(C)[nH]n3)n[nH]c2=S)cc1	·	·	3	10	5	7	·	·	·	·	·
COc1cc(/C=C/C(=O)O)cc(S(=O)(=O)NC2CCCC2)c1OC	3	-13	-3	5	-1	-2	·	·	·	·	·
SMILES	HTRA1 inh	TCR-CD3 inh	mABHD4 FP	rCAG binder	SIAE inh	PRMT1 inh	HTRA1 conf	BSA TAMRA ctr	TCR-CD3 conf	mABHD4 conf	SIAE confirm	others
CN1/C(=C\C(=O)Nc2ccc(F)cc2)C(C)(C)c2ccccc21	-16	-4	-1	2	-3	1	·	·	·	·	·
CC(C)N1C(=O)CC(Nc2cccc3cccc(N)c23)C1=O (stereo not drawn)	36*	9	36*	29	32*	15	11	·	·	·	6
N#CC1=C(N)C2=CCCC[C@H]2[C@H](c2ccc(Br)cc2)C1(C#N)C#N	-5	·	·	·	·	·	·	·	·	·	·
COc1ccccc1C/C(N)=N/OC(=O)c1cccc([N+](=O)[O-])c1	-8	-5	-12	2	-8	3	·	·	·	·	·
Nn1c(SCc2ccc([N+](=O)[O-])cc2)nnc1-c1n[nH]c2c1CCC2	·	·	6	3	-6	1	·	·	·	·	·
C/C(=N\NC(=O)c1cc2ccccc2cc1O)c1cc2ccccc2o1	36*	5	26	50*	17*	-3	10	·	·	·	10	rCAG bind conf=40*;DNA CAG counter=15*
CN(/N=C\c1ccc(O)c(O)c1)c1nc(-c2ccccc2)cc(-c2ccccc2)n1	39*	2	34*	29	35*	-1	66*	·	·	123*	-22
CCOC(=O)C1=C(C)N=C2c3ccccc3C(=O)C2C1c1ccc(Cl)cc1 (stereo not drawn)	38*	-2	35*	4	19*	0	34	·	·	66*	6

Source: PubChem
